For data set [1], the target named is hERG (KCNH2) (Homo sapiens, UniProt Q12809). In words: (§1) Displacement of [35S]MK-0499 from hERG at 10 uM. The settings on record: probe [35S]MK-0499. Background: Displacement assays read how much labelled ligand stays bound in the presence of the test substance.
Data set [2] addresses Sodium channel protein type 9 subunit alpha (Homo sapiens, UniProt Q15858). The data set is described as follows: Inhibition of human sodium channel Nav1.7 by FRET assay. The method, boiled down: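 hNav1.7 block was measured in a functional membrane-potential assay read out as FRET between two membrane-associated dyes.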
Data set [3] can be described thus: (§2) Oral bioavailability in Sprague-Dawley rat at 3 mg/kg. It counts as ADME, organism-based. As to conditions: Sprague-Dawley, in vivo. The method, boiled down:
(§3)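 Fasted male Sprague–Dawley rats received 1.0 mg/kg iv through a femoral vein cannula (n = 3) or 3.0 mg/kg po by gavage (n = 3). Serial blood was drawn at 5 min (iv only), 15 and 30 min, and 1, 2, 4, 6 and 8 h. Plasma was protein-precipitated with acetonitrile and analysed by LC–MS/MS.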

The nature of data set [4]: Cmax in Sprague-Dawley rat at 1 mg/kg, iv or 3 mg/kg, po. The data set is classed as ADME, organism-based. As to conditions: in vivo. The gist of the method: as §3
Data set [5] is described as follows: Plasma clearance in Sprague-Dawley rat at 1 mg/kg, iv or 3 mg/kg, po. The data set is classed as ADME, organism-based. The method, boiled down: as §3
A short description of data set [6]: (§4) Half life in Sprague-Dawley rat at 1 mg/kg, iv or 3 mg/kg, po. It counts as ADME, organism-based. As to conditions: Sprague-Dawley, in vivo. The method, boiled down: as §3
The test system of data set [7] is Rattus norvegicus. The data set is described as follows: Reversal of allodynia in rat at 10 mg/kg, po after 2 hrs. The data set is classed as functional.
The subject of data set [8] is Rattus norvegicus. In words: Reversal of allodynia in rat at 10 mg/kg, po after 4 hrs. The data set is classed as functional.
The target of data set [9] is Voltage-gated inwardly rectifying potassium channel KCNH2 (Homo sapiens, UniProt Q12809). The description is as §1. As to conditions: 10 µM.
The subject of data set [10] is Rattus norvegicus. The data set is described as §2. It counts as ADME, organism-based. The settings on record: in vivo. The gist of the method:
as §3

Data set [11] deals with Rattus norvegicus. The data set is described as §4. It counts as ADME, organism-based. The settings on record: in vivo. The method, boiled down: as §3

The source of these data is ChEMBL document CHEMBL1140523, “Benzazepinone Nav1.7 blockers: potential treatments for neuropathic pain” (Bioorg Med Chem Lett, 2007).

Structures are written as SMILES. Bounds are passed on as bounds.

hERG (KCNH2), sequence (Q12809 whole entry): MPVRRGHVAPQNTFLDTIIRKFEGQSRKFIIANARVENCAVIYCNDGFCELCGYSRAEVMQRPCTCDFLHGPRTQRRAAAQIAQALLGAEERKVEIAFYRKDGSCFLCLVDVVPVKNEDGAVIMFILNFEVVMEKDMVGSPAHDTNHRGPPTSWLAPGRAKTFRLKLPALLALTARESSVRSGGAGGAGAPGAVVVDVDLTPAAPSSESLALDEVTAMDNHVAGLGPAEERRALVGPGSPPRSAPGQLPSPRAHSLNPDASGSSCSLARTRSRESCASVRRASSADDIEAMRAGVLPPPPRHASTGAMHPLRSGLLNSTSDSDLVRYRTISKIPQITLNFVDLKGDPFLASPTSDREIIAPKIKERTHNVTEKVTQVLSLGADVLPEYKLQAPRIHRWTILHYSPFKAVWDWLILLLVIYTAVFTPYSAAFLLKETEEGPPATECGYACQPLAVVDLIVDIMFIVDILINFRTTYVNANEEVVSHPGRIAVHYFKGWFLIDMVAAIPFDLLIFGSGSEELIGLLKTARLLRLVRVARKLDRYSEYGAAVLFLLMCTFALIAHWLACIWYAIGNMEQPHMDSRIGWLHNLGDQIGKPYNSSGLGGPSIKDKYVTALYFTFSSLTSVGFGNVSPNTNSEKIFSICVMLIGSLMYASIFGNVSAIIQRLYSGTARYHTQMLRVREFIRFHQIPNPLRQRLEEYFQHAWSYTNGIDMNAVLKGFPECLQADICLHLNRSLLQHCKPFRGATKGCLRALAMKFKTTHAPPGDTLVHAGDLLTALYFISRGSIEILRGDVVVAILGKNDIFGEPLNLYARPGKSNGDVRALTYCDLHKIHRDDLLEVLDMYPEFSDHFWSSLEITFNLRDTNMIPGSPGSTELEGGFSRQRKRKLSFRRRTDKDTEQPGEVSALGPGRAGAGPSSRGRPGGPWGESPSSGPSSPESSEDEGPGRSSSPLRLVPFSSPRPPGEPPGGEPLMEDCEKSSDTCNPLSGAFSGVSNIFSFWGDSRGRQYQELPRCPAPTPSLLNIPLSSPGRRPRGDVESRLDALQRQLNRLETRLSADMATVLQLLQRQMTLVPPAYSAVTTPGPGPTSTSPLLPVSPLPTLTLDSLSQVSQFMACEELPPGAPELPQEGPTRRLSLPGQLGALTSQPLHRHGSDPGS
Sodium channel protein type 9 subunit alpha, sequence (Q15858 whole entry): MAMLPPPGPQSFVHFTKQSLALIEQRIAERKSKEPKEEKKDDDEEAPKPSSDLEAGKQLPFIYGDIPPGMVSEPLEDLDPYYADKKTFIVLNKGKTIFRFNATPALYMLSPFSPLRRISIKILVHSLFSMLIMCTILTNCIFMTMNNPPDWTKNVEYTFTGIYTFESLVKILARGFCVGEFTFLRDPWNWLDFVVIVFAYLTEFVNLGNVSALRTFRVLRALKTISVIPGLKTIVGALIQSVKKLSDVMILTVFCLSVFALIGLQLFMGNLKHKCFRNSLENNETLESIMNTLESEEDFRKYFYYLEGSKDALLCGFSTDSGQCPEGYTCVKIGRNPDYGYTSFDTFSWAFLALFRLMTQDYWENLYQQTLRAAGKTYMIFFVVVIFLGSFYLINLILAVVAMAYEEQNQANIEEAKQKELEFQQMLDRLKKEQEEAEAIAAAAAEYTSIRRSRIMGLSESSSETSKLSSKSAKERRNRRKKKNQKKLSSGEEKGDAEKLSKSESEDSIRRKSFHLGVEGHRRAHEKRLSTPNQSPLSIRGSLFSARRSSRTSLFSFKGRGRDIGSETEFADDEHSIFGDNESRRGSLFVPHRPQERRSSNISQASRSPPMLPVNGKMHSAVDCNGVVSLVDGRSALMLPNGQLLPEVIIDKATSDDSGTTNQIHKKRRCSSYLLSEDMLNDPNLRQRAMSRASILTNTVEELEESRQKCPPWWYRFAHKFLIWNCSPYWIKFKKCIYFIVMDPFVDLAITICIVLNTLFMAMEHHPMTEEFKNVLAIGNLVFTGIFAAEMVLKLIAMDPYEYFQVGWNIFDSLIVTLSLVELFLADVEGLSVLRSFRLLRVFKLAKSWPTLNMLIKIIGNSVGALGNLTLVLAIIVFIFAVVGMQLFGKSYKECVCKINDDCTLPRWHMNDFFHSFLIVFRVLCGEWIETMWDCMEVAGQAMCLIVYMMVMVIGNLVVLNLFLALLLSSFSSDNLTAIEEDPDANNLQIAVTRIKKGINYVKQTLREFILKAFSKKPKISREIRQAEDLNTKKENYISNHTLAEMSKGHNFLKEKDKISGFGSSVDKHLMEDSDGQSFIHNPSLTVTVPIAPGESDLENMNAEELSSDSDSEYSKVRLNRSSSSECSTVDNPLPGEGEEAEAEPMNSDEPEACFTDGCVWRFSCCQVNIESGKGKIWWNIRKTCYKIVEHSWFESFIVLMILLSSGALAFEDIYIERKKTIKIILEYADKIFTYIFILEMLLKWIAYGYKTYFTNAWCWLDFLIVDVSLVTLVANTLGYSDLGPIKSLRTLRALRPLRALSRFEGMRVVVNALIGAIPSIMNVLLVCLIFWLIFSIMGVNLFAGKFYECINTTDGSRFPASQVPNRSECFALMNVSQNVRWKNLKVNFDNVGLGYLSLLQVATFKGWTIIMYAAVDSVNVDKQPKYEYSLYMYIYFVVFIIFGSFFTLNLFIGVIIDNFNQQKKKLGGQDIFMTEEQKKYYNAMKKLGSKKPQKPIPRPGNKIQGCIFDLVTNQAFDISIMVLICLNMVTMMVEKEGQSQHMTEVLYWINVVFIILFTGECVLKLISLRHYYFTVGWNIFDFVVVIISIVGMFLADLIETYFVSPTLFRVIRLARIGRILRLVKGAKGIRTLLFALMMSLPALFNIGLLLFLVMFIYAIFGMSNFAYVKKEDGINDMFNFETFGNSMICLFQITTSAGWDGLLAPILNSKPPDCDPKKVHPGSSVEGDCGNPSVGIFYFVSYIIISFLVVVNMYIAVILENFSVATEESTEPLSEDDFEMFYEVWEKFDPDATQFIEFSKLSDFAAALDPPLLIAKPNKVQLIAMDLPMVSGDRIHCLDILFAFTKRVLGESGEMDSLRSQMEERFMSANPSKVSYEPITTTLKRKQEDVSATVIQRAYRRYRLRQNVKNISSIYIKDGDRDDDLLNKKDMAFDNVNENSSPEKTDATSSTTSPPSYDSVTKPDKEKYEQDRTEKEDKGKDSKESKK
Voltage-gated inwardly rectifying potassium channel KCNH2, sequence (Q12809 whole entry): as the sequence (Q12809 whole entry) above

As usually defined, the inhibition is the change of the read-out against control, counted positive when it falls. Low values mean little suppression, high ones strong suppression. The compound `CC(C)N1C(=O)[C@H](NC(=O)[C@@H](Cc2ccccc2OC(F)(F)F)NC(=O)OC(C)(C)C)CCc2ccccc21` registered an inhibition at 10 µM in [1] of 17%.
One may read the IC50 as the midpoint of a concentration-inhibition curve. A high value points to weaker potency. For orientation: bioavailability means the share of a dose that reaches the circulation, judged against a reference dose that is usually intravenous. A lower bioavailability goes with little systemic uptake. For orientation: Cmax means the highest concentration seen after dosing. One may read the half-life as the time needed for the level to fall by half in the phase considered. The compound `CC(C)N1C(=O)[C@H](NC(=O)[C@@H](Cc2ccccc2OC(F)(F)F)NC(=O)c2ccc(F)cc2C(F)(F)F)CCc2ccccc21` displayed an IC50 in data set [2] of 128 nM. In data set [1], the inhibition at 10 µM amounted to 31%. Also, the bioavailability in data set [3] worked out at 86%. The highest level in [4] (Cmax) was 430 nM. Besides, the clearance in data set [5] worked out at 51 mL/min/kg. Besides, the half-life in [6] is 2.6 h.
The compound `CC(C)N1C(=O)[C@H](NC(=O)[C@@H](Cc2ccccc2OC(F)(F)F)NC(=O)c2ccccn2)CCc2ccccc21` registered an IC50 in [2] of 177 nM. The compound also gave an inhibition at 10 µM in data set [1] of 61%. Besides, the bioavailability in data set [3] turned out to be 60%. In data set [4], this compound displayed a Cmax of 550 nM. This compound displayed a clearance in data set [5] of 43 mL/min/kg. The compound also gave a half-life in data set [6] of 1.2 h.
As to `CC(C)N1C(=O)[C@H](NC(=O)[C@@H](Cc2ccccc2OC(F)(F)F)NC(=O)c2ccncc2)CCc2ccccc21`, it took 453 nM to reach half-maximal inhibition in data set [2] (IC50). Moreover, 10 µM produced 44% inhibition in data set [1].
In turn, `CC(C)N1C(=O)[C@H](NC(=O)[C@@H](Cc2ccccc2OC(F)(F)F)NC(=O)c2cncnc2)CCc2ccccc21` had an IC50 in data set [2] above 1000 nM.
Turning to `CC(C)N1C(=O)[C@H](NC(=O)[C@@H](Cc2cccc(F)c2F)NC(=O)c2ccc(F)cc2C(F)(F)F)CCc2cc(Cl)ccc21`, in data set [2], the IC50 stood at 146 nM. In data set [1], this compound gave an inhibition at 10 µM of 3%.
`CC(C)N1C(=O)[C@H](NC(=O)[C@@H](Cc2ccccc2OC(F)(F)F)NC(=O)c2ccc(F)cc2C(F)(F)F)CCc2cc(Cl)ccc21` had an IC50 in data set [2] of 169 nM. The compound further registered an inhibition at 10 µM in [1] of 7%. The same compound showed a bioavailability in data set [3] of 65%. Moreover, in data set [4], the Cmax amounted to 520 nM. The clearance in [5] is 29 mL/min/kg. For the same compound, in data set [6], the half-life was 2.6 h.
For the compound `CC(C)N1C(=O)[C@H](NC(=O)[C@@H](Cc2ccccc2OC(F)(F)F)NC(=O)OC(C)(C)C)COc2ccccc21`, inhibition in [2] was half-maximal at 44 nM (IC50). The compound further gave an inhibition at 10 µM in [1] of 17%. For the same compound, the bioavailability in [3] is 25%. This compound came in with a clearance in [5] of 40 mL/min/kg. The compound further had a half-life in [6] of 2 h.
`CC(C)N1C(=O)[C@H](NC(=O)[C@@H](Cc2ccccc2F)NC(=O)c2ccc(F)cc2C(F)(F)F)CCc2cc(Cl)ccc21`: half-maximal inhibition in data set [2] (IC50) required 30 nM. The compound also displayed an inhibition at 10 µM in [1] of 32%. For the same compound, in data set [3], the bioavailability worked out at 90%. The same compound registered a Cmax in data set [4] of 330 nM. Besides, the clearance in [5] is 44 mL/min/kg. In [6], this compound had a half-life of 2.8 h. The values for the Activity in data set [7] and in data set [8] were 56% and 28%, respectively.
With `CC(C)N1C(=O)[C@H](NC(=O)[C@@H](Cc2ccc(F)cc2F)NC(=O)c2ccc(F)cc2C(F)(F)F)CCc2cc(Cl)ccc21`, the IC50 in [2] is above 1000 nM.
`CC(C)N1C(=O)[C@H](NC(=O)[C@@H](Cc2ccccc2OC(F)(F)F)NC(=O)C(C)(C)C)CCc2ccccc21`: it took 131 nM to reach half-maximal inhibition in data set [2] (IC50). For the same compound, the inhibition at 10 µM in data set [1] turned out to be 18%. The same compound displayed a bioavailability in data set [3] of 16%. This compound gave a Cmax in data set [4] of 140 nM. The compound further yielded a clearance in data set [5] of 31 mL/min/kg. Moreover, the half-life in [6] is 1.8 h.
Turning to `CC(C)N1C(=O)[C@H](NC(=O)[C@@H](Cc2ccccc2OC(F)(F)F)NC(=O)OC(C)(C)C)CCc2cc(Cl)ccc21`, the IC50 in data set [2] stood at 108 nM. This compound also gave an inhibition at 10 µM in data set [1] of 32%. The bioavailability in data set [3] worked out at 31%. In data set [5], the clearance was 13 mL/min/kg. This compound also showed a half-life in data set [6] of 3 h.
For the compound `CC(C)N1C(=O)[C@H](NC(=O)[C@@H](Cc2ccccc2OC(F)(F)F)NC(=O)C(C)(C(F)(F)F)C(F)(F)F)CCc2ccccc21`, the 50% inhibitory concentration (IC50) in [2] amounted to 203 nM. Moreover, in [1], the inhibition at 10 µM was 10%. In [3], this compound yielded a bioavailability of 42%. The compound further returned a Cmax in data set [4] of 330 nM. In [5], this compound registered a clearance of 23 mL/min/kg. Besides, in data set [6], the half-life was 2.5 h.
`CC(C)N1C(=O)[C@H](NC(=O)[C@@H](Cc2c(F)cccc2F)NC(=O)c2ccc(F)cc2C(F)(F)F)CCc2cc(Cl)ccc21` registered an IC50 in data set [2] of 290 nM. The compound further had an inhibition at 10 µM in [1] of 7%. The bioavailability in data set [3] was 68%. Moreover, the highest level in [4] (Cmax) was 740 nM. Moreover, in data set [5], the clearance stood at 19 mL/min/kg. Besides, the half-life in data set [6] was 2 h. Besides, the Activity was 18% in data set [7] and 35% in data set [8].
`CC(C)N1C(=O)[C@H](NC(=O)[C@@H](Cc2c(Cl)cccc2Cl)NC(=O)c2ccc(F)cc2C(F)(F)F)CCc2cc(Cl)ccc21` gave an IC50 in [2] of 107 nM. Moreover, in data set [1], the inhibition at 10 µM came out at 20%. Moreover, the bioavailability in [3] came to 70%. Besides, the Cmax in data set [4] was determined as 1470 nM. In data set [5], this compound came in with a clearance of 12 mL/min/kg. In addition, the half-life in data set [6] is 2.9 h. Further, the Activity is recorded as 14% in data set [7] and 9% in data set [8].
In data set [2], `CC(C)N1C(=O)[C@H](NC(=O)[C@@H](Cc2ccccc2OC(F)(F)F)NC(=O)c2ncccn2)CCc2ccccc21` had an IC50 above 1000 nM. The compound further showed an inhibition at 10 µM in data set [1] of 15%.
For `CC(C)N1C(=O)[C@H](NC(=O)[C@@H](Cc2cc(F)ccc2F)NC(=O)c2ccc(F)cc2C(F)(F)F)CCc2cc(Cl)ccc21`, in [2], half-maximal inhibition (IC50) was put at 232 nM. Moreover, the inhibition at 10 µM in data set [1] came out at 10%. The compound further had a bioavailability in data set [3] of 42%. Also, in data set [4], the highest level (Cmax) was 260 nM. The compound further yielded a clearance in data set [5] of 32 mL/min/kg. The compound further showed a half-life in [6] of 2.2 h. Further, the results for the Activity in data set [7] and in [8] were 55% and 61%, respectively.
Consider `CC(C)N1C(=O)[C@H](NC(=O)[C@@H](Cc2ccccc2OC(F)(F)F)NC(=O)C(F)(F)F)CCc2ccccc21`, for which, in data set [2], the IC50 was 868 nM. Also, in data set [1], the inhibition at 10 µM was determined as 40%.
On to `CC(C)N1C(=O)[C@H](NC(=O)[C@@H](Cc2ccccc2OC(F)(F)F)NC(=O)c2ccccc2C(F)(F)F)CCc2ccccc21`, for which the half-inhibitory concentration (IC50) in data set [2] was 98 nM. This compound came in with an inhibition at 10 µM in data set [1] of 0%.
In [2], `CC(C)N1C(=O)[C@H](NC(=O)[C@@H](Cc2ccccc2OC(F)(F)F)NC(=O)c2ccc(F)cc2)CCc2ccccc21` returned an IC50 of 94 nM. The compound further registered an inhibition at 10 µM in data set [1] of 26%. In [3], this compound yielded a bioavailability of 50%. Moreover, the Cmax in data set [4] is 240 nM. This compound displayed a clearance in data set [5] of 66 mL/min/kg. The compound also showed a half-life in data set [6] of 2.1 h.
As to `CC(C)N1C(=O)[C@H](NC(=O)[C@@H](Cc2ccccc2OC(F)(F)F)NC(=O)c2ccc(C(F)(F)F)cc2)CCc2ccccc21`, it took 175 nM to reach half-maximal inhibition in data set [2] (IC50). For the same compound, the inhibition at 10 µM in data set [1] amounted to 43%.
For `CC(=O)N[C@H](Cc1ccccc1OC(F)(F)F)C(=O)N[C@@H]1CCc2ccccc2N(C(C)C)C1=O` the same measures were above 1000 nM and 9%.
In the case of `CC(C)N1C(=O)[C@H](NC(=O)[C@@H](Cc2ccccc2OC(F)(F)F)NC(=O)c2ccccc2)CCc2ccccc21`, in data set [2], half-maximal inhibition (IC50) required 22 nM. Further, in [1], at 10 µM the inhibition was 83%. Also, in data set [3], the bioavailability stood at 18%. In data set [4], the Cmax was determined as 150 nM. Besides, the clearance in data set [5] is 43 mL/min/kg. In [6], this compound had a half-life of 1.5 h.
As a reminder, the Inhibition is how much of the control response was suppressed. A lower Inhibition goes with a response near the control. `CC(C)N1C(=O)C(NC(=O)[C@@H](Cc2ccccc2OC(F)(F)F)NC(=O)OC(C)(C)C)CCc2cccnc21` (stereo in doubt; 24): in data set [2], the IC50 amounted to 80 nM. For the same compound, in data set [9], the Inhibition was 7%. In addition, in data set [10], the F was found to be 4%. Besides, the t1/2 in data set [11] was 1.9 h.
As for `CC(C)N1C(=O)C(NC(=O)[C@@H](Cc2ccccc2OC(F)(F)F)NC(=O)OC(C)(C)C)CCc2cccnc21` (stereo in doubt; 25), in data set [2], the IC50 came out at 79 nM. Also, in data set [9], the Inhibition was 18%. The compound also returned a F in data set [10] of 27%. Further, in [5], the clearance worked out at 24 mL/min/kg. Further, the half-life in data set [6] is 1.4 h.
